{
  "source": "ChEMBL document CHEMBL1933007",
  "about": "“Novel brain penetrant benzofuropiperidine 5-HT₆ receptor antagonists” (Bioorg Med Chem Lett, 2012)",
  "key": {"[1]": {"target": "Voltage-gated inwardly rectifying potassium channel KCNH2 (Homo sapiens, UniProt Q12809)", "sequence (Q12809 whole entry)": "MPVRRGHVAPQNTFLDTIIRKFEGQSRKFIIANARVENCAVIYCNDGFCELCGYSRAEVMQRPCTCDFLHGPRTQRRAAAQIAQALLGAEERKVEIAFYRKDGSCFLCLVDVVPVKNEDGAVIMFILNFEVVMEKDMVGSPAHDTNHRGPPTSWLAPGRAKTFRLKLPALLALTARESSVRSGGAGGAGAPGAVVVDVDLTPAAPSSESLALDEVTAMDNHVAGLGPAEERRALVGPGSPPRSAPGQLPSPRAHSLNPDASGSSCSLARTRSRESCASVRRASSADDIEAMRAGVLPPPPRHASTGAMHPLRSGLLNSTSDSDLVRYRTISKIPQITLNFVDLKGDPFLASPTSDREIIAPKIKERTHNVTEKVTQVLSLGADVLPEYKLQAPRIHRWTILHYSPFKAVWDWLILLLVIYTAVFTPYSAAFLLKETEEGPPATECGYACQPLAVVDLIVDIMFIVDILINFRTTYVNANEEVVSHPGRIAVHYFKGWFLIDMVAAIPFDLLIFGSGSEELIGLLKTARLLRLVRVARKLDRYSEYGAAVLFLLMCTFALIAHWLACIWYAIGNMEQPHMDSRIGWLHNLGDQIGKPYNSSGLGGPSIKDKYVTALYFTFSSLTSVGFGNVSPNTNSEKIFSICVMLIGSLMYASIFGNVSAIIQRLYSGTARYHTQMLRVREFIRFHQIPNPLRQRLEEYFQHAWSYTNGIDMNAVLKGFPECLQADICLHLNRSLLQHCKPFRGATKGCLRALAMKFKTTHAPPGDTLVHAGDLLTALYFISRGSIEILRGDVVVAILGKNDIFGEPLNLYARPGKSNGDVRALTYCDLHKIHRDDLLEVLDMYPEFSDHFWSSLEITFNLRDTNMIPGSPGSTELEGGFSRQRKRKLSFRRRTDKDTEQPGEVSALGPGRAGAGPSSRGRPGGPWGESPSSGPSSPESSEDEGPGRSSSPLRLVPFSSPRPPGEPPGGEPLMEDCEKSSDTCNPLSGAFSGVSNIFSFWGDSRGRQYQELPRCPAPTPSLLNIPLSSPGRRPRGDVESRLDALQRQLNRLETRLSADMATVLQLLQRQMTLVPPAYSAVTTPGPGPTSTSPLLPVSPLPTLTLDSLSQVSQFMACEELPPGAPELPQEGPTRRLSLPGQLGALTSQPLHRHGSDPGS", "assay": "Inhibition of human ERG by patch express assay"}, "[2]": {"target": "5-hydroxytryptamine receptor 6 (Rattus norvegicus, UniProt P31388)", "sequence (P31388 whole entry)": "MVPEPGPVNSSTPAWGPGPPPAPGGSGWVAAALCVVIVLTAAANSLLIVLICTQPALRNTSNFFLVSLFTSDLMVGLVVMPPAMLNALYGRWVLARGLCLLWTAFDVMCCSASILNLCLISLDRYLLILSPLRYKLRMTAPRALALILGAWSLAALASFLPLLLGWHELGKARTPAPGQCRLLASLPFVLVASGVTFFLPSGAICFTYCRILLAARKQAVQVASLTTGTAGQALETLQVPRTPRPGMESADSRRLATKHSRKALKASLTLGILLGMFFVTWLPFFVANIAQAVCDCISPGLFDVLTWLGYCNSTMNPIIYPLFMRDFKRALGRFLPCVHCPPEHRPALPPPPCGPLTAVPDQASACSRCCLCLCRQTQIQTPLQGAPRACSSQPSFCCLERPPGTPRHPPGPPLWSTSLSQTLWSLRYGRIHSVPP", "assay": "Displacement of [3H]LSD from full length rat 5HT6 receptor", "method_in_brief": "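Radioligand binding with [³H]LSD on membranes from cells expressing full-length rat 5-HT6R.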"}, "[3]": {"target": "T1, 5-hydroxytryptamine receptor 6 (Homo sapiens, UniProt P50406)", "T1 sequence (P50406 whole entry)": "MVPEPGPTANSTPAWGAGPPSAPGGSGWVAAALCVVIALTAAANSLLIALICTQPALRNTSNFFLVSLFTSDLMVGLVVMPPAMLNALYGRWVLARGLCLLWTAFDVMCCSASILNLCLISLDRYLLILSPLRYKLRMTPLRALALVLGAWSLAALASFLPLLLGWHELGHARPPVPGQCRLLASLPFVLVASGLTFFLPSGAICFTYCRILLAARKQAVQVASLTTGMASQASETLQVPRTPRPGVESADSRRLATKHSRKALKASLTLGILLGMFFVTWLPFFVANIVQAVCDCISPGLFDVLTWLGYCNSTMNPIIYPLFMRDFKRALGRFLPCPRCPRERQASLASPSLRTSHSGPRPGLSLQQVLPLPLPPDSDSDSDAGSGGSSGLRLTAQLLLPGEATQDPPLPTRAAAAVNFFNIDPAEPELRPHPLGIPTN", "assay": "Antagonist activity at human recombinant 5-HT6 receptor expressed human astrocytoma cells assessed as inhibition of 5-HT-induced cAMP accumulation after 10 mins preincubation by HTRF assay"}, "[4]": {"target": "T1, 5-hydroxytryptamine receptor 6", "assay": "Displacement of [3H]LSD from full length human 5HT6 receptor", "method_in_brief": "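Radioligand binding with [³H]LSD on membranes from cells expressing full-length human 5-HT6R.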"}, "[5]": {"assay": "Half life in human liver microsomes", "assay_type": "ADME, Microsome"}, "Cytochrome P450 2C19": {"target": "Cytochrome P450 2C19 (Homo sapiens, UniProt P33261)", "sequence (P33261 whole entry)": "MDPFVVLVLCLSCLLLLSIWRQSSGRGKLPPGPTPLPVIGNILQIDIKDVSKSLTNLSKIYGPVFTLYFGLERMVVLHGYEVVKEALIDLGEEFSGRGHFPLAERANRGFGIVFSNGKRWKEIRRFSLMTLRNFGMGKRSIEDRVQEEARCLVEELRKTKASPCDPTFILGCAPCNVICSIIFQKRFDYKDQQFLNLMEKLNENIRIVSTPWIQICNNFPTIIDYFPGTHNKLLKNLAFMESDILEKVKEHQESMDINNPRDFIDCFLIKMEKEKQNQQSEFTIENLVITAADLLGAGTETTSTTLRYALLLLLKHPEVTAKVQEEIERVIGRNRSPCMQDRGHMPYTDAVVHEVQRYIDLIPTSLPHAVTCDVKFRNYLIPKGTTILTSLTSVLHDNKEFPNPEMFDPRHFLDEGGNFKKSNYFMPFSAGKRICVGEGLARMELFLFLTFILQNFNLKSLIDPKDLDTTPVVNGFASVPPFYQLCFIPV", "assay": "Inhibition of CYP2C19", "assay_type": "ADME"}, "Cytochrome P450 1A2": {"target": "T2, Cytochrome P450 1A2 (Homo sapiens, UniProt P05177)", "T2 sequence (P05177 whole entry)": "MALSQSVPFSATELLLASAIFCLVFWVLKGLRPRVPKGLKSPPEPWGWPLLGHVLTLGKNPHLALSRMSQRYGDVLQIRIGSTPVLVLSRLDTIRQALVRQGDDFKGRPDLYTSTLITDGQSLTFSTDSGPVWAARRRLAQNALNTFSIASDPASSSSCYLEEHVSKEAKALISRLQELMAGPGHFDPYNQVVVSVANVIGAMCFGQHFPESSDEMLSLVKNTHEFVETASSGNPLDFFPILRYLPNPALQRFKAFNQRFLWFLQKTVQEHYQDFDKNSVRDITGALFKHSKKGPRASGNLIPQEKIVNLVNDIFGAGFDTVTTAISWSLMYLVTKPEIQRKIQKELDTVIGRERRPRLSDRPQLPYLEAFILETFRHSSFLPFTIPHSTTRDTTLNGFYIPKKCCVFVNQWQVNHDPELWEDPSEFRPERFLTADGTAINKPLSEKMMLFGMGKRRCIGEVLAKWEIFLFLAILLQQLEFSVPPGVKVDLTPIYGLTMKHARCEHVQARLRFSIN", "assay": "Inhibition of CYP1A2", "assay_type": "ADME"}, "[6]": {"assay": "Half life in dog liver microsomes", "assay_type": "ADME, Canis lupus familiaris, Microsome"}, "[7]": {"target": "5-hydroxytryptamine receptor 2B (Homo sapiens, UniProt P41595)", "sequence (P41595 whole entry)": "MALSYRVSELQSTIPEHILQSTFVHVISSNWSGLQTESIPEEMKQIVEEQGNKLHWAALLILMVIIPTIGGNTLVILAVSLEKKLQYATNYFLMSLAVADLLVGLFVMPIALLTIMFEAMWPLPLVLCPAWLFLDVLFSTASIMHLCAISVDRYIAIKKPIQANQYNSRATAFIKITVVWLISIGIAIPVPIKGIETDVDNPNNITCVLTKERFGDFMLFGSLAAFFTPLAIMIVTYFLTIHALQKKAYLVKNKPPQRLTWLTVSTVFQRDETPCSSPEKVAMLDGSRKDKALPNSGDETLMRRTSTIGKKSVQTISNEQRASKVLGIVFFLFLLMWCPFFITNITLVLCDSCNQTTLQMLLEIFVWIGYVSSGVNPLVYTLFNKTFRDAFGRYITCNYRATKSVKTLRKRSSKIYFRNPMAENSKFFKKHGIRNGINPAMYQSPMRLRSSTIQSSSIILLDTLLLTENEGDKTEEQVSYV", "assay": "Antagonist activity at 5HT2B receptor", "assay_type": "functional"}, "Cytochrome P450 2C9": {"target": "Cytochrome P450 2C9 (Homo sapiens, UniProt P11712)", "sequence (P11712 whole entry)": "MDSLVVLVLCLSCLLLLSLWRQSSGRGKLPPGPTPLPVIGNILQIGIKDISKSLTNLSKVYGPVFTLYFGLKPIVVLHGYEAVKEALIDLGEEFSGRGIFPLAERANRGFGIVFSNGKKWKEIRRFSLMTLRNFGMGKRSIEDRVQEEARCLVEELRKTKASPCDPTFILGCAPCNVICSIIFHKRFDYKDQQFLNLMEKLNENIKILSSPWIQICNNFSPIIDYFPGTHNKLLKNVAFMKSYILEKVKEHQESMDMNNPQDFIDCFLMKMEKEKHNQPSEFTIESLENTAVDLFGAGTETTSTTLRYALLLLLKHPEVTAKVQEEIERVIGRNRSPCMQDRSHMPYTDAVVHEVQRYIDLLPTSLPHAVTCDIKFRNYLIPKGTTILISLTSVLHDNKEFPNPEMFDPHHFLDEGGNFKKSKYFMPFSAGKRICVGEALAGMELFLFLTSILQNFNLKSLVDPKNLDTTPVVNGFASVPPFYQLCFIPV", "assay": "Inhibition of CYP2C9", "assay_type": "ADME"}, "[8]": {"assay": "Half life in rat liver microsomes", "assay_type": "ADME, Microsome"}, "[9]": {"assay": "Plasma clearance in rat at 1 mg/kg, iv", "assay_type": "ADME, organism-based", "parameters": "dose 1 mg/kg, route intravenous"}, "[10]": {"assay": "Cmax in rat at 5 mg/kg, po", "assay_type": "ADME, organism-based", "parameters": "dose 5 mg/kg, route oral", "conditions": "in vivo"}, "L-type calcium channel": {"target": "L-type calcium channel (Rattus norvegicus, UniProt P22002+P27732+Q02485)", "assay": "Inhibition of rat L-type calcium channel at 10 uM"}, "Brain": {"tested_on": "Brain", "assay": "Drug uptake in rat brain at 5 mg/kg, ip after 1 hr", "assay_type": "ADME, organism-based", "parameters": "dose 5 mg/kg, route intraperitoneal", "conditions": "in vivo", "method_in_brief": "(§1)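 Rats dosed intraperitoneally at 5 mg/kg. Brain concentration measured at 1 h and expressed as a brain-to-plasma ratio.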"}, "Cytochrome P450 2D6": {"target": "Cytochrome P450 2D6 (Homo sapiens, UniProt P10635)", "sequence (P10635 whole entry)": "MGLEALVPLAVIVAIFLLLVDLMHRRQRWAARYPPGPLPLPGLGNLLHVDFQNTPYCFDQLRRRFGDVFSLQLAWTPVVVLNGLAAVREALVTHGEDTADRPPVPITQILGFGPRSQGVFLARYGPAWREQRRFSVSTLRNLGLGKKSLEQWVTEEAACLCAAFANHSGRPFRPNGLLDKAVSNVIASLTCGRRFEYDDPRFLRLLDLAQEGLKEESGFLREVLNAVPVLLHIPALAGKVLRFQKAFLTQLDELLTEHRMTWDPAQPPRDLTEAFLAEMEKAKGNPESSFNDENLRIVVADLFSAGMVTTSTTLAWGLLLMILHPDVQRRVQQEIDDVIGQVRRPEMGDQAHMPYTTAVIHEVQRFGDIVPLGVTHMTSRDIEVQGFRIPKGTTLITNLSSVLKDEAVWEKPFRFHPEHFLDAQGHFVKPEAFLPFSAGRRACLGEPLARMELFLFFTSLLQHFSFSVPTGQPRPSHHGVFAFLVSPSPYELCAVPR", "assay": "Inhibition of CYP2D6", "assay_type": "ADME"}, "Rattus norvegicus": {"tested_on": "Rattus norvegicus", "assay": "AUC in rat at 5 mg/kg, po after 6 hrs", "assay_type": "ADME, organism-based, Plasma", "parameters": "time < 6 hr, dose 5 mg/kg, route oral", "conditions": "in vivo"}, "[11]": {"assay": "Ratio of drug level in brain to plasma in rat at 5 mg/kg, ip", "assay_type": "ADME, organism-based", "parameters": "dose 5 mg/kg, route intraperitoneal", "conditions": "read-out: BPR", "method_in_brief": "as §1"}, "Cytochrome P450 3A4": {"target": "Cytochrome P450 3A4 (Homo sapiens, UniProt P08684)", "sequence (P08684 whole entry)": "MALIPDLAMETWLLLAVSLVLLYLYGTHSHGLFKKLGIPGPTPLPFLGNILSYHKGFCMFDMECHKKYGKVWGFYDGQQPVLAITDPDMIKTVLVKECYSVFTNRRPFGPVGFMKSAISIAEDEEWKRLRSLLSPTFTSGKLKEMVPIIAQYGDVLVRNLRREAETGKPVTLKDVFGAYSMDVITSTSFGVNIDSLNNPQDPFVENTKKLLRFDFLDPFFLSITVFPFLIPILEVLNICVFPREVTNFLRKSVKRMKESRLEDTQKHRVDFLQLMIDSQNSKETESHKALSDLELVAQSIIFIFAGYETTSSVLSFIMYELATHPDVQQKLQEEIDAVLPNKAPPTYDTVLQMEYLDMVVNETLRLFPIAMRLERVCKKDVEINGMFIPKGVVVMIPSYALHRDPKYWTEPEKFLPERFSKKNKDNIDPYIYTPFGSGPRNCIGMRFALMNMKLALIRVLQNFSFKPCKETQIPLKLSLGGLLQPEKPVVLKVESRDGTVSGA", "assay": "Inhibition of CYP3A4", "assay_type": "ADME"}, "[12]": {"assay": "Half life in rat at 1 mg/kg, iv", "assay_type": "ADME, organism-based", "parameters": "dose 1 mg/kg, route intravenous", "conditions": "in vivo"}, "[13]": {"assay": "Oral bioavailability in rat at 5 mg/kg", "assay_type": "ADME, organism-based", "conditions": "in vivo"}, "[14]": {"assay": "Volume of distribution in rat at 1 mg/kg, iv", "assay_type": "ADME, organism-based", "parameters": "dose 1 mg/kg, route intravenous", "conditions": "in vivo"}, "[15]": {"assay": "Dissociation constant, pKa of the compound", "assay_type": "physicochemical", "method_in_brief": "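pKa is a calculated value, not a measured one.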"}},
  "data": [
    {"smiles": "O=S(=O)(c1cccc(F)c1)c1ccc2c3c(oc2c1)C1(CCCOC1)NCC3", "note": "(racemic)", "values": [
      {"measurement": "IC50", "setting": "[1]", "value": 13600, "unit": "nM"},
      {"measurement": "Ki", "setting": "[2]", "value": 38.3, "unit": "nM"}
    ]},
    {"smiles": "O=S(=O)(c1ccccc1)c1ccc2c3c(oc2c1)CNCC3", "values": [
      {"measurement": "IC50", "setting": "[3]", "value": 8.5, "unit": "nM"},
      {"measurement": "Ki", "setting": "[2]", "value": 9.8, "unit": "nM"},
      {"measurement": "Ki", "setting": "[4]", "value": 2.7, "unit": "nM"}
    ]},
    {"smiles": "O=S(=O)(c1cccc(F)c1)c1ccc2c3c(oc2c1)C1(CCCOC1)NCC3", "note": "(stereo in doubt; 2)", "values": [
      {"measurement": "half-life", "setting": "[5]", "value": 30, "unit": "min"},
      {"measurement": "IC50", "setting": "Cytochrome P450 2C19", "value": "> 30000", "unit": "nM"},
      {"measurement": "IC50", "setting": "Cytochrome P450 1A2", "value": "> 30000", "unit": "nM"},
      {"measurement": "half-life", "setting": "[6]", "value": "> 40", "unit": "min"},
      {"measurement": "IC50", "setting": "[7]", "value": 1500, "unit": "nM"},
      {"measurement": "IC50", "setting": "[1]", "value": 12000, "unit": "nM"},
      {"measurement": "IC50", "setting": "Cytochrome P450 2C9", "value": 1900, "unit": "nM"},
      {"measurement": "half-life", "setting": "[8]", "value": 25, "unit": "min"},
      {"measurement": "clearance", "setting": "[9]", "value": 32, "unit": "mL/min/kg"},
      {"measurement": "Cmax", "setting": "[10]", "value": 210, "unit": "ng/mL"},
      {"measurement": "inhibition at 10 µM", "setting": "L-type calcium channel", "value": "> 50", "unit": "%"},
      {"measurement": "Drug uptake", "setting": "Brain", "value": 1660, "unit": "nmol/g"},
      {"measurement": "IC50", "setting": "Cytochrome P450 2D6", "value": "> 30000", "unit": "nM"},
      {"measurement": "AUC", "setting": "Rattus norvegicus", "value": 974, "unit": "ng·h/mL"},
      {"measurement": "Kp", "setting": "[11]", "value": 2},
      {"measurement": "IC50", "setting": "Cytochrome P450 3A4", "value": "> 30000", "unit": "nM"},
      {"measurement": "half-life", "setting": "[12]", "value": 84, "unit": "min"},
      {"measurement": "Ki", "setting": "[2]", "value": 16.9, "unit": "nM"},
      {"measurement": "bioavailability", "setting": "[13]", "value": 36, "unit": "%"},
      {"measurement": "Vd", "setting": "[14]", "value": 4, "unit": "L/kg"}
    ]},
    {"smiles": "COCC1(C)NCCc2c1oc1cc(S(=O)(=O)c3cccc(F)c3)ccc21", "note": "(centres undefined)", "values": [
      {"measurement": "Ki", "setting": "[2]", "value": 113, "unit": "nM"},
      {"measurement": "pKa", "setting": "[15]", "value": 7.5},
      {"measurement": "Ki", "setting": "[4]", "value": 18, "unit": "nM"}
    ]},
    {"smiles": "CC1(C)NCCc2c1oc1cc(S(=O)(=O)c3ccccc3)ccc21", "values": [
      {"measurement": "IC50", "setting": "[3]", "value": 34, "unit": "nM"},
      {"measurement": "Ki", "setting": "[2]", "value": 41, "unit": "nM"},
      {"measurement": "Ki", "setting": "[4]", "value": 7.7, "unit": "nM"}
    ]},
    {"smiles": "CC1(C)NCCc2c1oc1cc(S(=O)(=O)c3cccc(F)c3)ccc21", "values": [
      {"measurement": "IC50", "setting": "[3]", "value": 11.7, "unit": "nM"},
      {"measurement": "half-life", "setting": "[5]", "value": "> 40", "unit": "min"},
      {"measurement": "half-life", "setting": "[6]", "value": 32, "unit": "min"},
      {"measurement": "half-life", "setting": "[8]", "value": 16, "unit": "min"},
      {"measurement": "clearance", "setting": "[9]", "value": 82, "unit": "mL/min/kg"},
      {"measurement": "Cmax", "setting": "[10]", "value": 35, "unit": "ng/mL"},
      {"measurement": "Drug uptake", "setting": "Brain", "value": 1620, "unit": "nmol/g"},
      {"measurement": "AUC", "setting": "Rattus norvegicus", "value": 149, "unit": "ng·h/mL"},
      {"measurement": "Kp", "setting": "[11]", "value": 7.7},
      {"measurement": "half-life", "setting": "[12]", "value": 54, "unit": "min"},
      {"measurement": "Ki", "setting": "[2]", "value": 19, "unit": "nM"},
      {"measurement": "bioavailability", "setting": "[13]", "value": 15, "unit": "%"},
      {"measurement": "Vd", "setting": "[14]", "value": 5.5, "unit": "L/kg"},
      {"measurement": "Ki", "setting": "[4]", "value": 2.9, "unit": "nM"}
    ]},
    {"smiles": "CC1(C(F)F)NCCc2c1oc1cc(S(=O)(=O)c3cccc(F)c3)ccc21", "note": "(centres undefined)", "values": [
      {"measurement": "Ki", "setting": "[2]", "value": 183, "unit": "nM"},
      {"measurement": "pKa", "setting": "[15]", "value": 6.2}
    ]},
    {"smiles": "COc1cccc(S(=O)(=O)c2ccc3c4c(oc3c2)CNCC4)c1", "values": [
      {"measurement": "IC50", "setting": "[3]", "value": 21, "unit": "nM"},
      {"measurement": "Ki", "setting": "[2]", "value": 34, "unit": "nM"},
      {"measurement": "Ki", "setting": "[4]", "value": 5.6, "unit": "nM"}
    ]},
    {"smiles": "O=S(=O)(c1cccc(F)c1)c1ccc2c3c(oc2c1)C1(CCOC1)NCC3", "note": "(racemic)", "values": [
      {"measurement": "IC50", "setting": "[3]", "value": 32, "unit": "nM"},
      {"measurement": "Ki", "setting": "[2]", "value": 132, "unit": "nM"},
      {"measurement": "pKa", "setting": "[15]", "value": 7.5},
      {"measurement": "Ki", "setting": "[4]", "value": 22.3, "unit": "nM"}
    ]}
  ]
}
